Legend:
[1] = Single dose pharmacokinetic study in CD-1 mice; assay type: in vivo; conditions: male, CD-1, mouse, plasma, po, 120 mg/kg
Method in brief: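 Male CD-1 mice (7 weeks, ≥1 week on AIN-93M diet) were given a single gavage of 120 mg/kg (3 mg/25 g) in 0.2 mL EPTG 3:6:1:5. Groups of 5–7 were killed at 0.1, 0.25, 0.5, 1, 2, 3, 6, 12 and 24 h. Heparinized cardiac blood was spun at 5000 g for 5 min. Plasma was extracted with ethyl acetate and run on HPLC. AUC0–24h was calculated noncompartmentally; mean ± SEM.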

[2] = test system: human LNCaP/AR-Luc cells; assay: LNCaP/AR-Luc xenograft growth in SCID-NSG mice; assay type: in vivo; conditions: decursinol 4.5 mg/mouse/day gavage, 7 days per week, vs vehicle
Method in brief: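 Male SCID-NSG mice (n=20/group) received daily gavage in EPTG 3:6:1:20 (300 μL) starting 7 days before s.c. inoculation of 20,000 LNCaP/AR-Luc cells (1:1 Matrigel:serum-free medium, lower right flank). Caliper measurement twice weekly; volume = (L×W²)/2. Tumors weighed at necropsy. Only the 10 largest tumors per group were analyzed; mean ± SD.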

[3] = test system: LNCaP/AR-luc xenograft tumor; assay: Histopathology of H&E stained xenograft tumor sections; assay type: in vivo, human; conditions: vs vehicle groups within each experiment
Method in brief: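 Tumors dissected at necropsy and fixed in neutral-buffered formalin. H&E-stained sections were examined for necrotic areas, hemorrhage and intravascular cancer-cell emboli.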

[4] = Body weight and organ weight of tumor-bearing SCID-NSG mice; assay type: in vivo; conditions: decursinol 4.5 mg/mouse/day
[5] = Subchronic; assay type: in vivo, mouse; conditions: 4 weeks; for Plasma biochemistry (Mean ± SD) ALB / Plasma biochemistry (Mean ± SD) ALP / Plasma biochemistry (Mean ± SD) ALT / Plasma biochemistry (Mean ± SD) AST / Plasma biochemistry (Mean ± SD) Amy / Plasma biochemistry (Mean ± SD) BUN / Plasma biochemistry (Mean ± SD) Chol / Plasma biochemistry (Mean ± SD) Gluc / Plasma biochemistry (Mean ± SD) T.Bili: male CD-1 mice, N=6
Method in brief: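 After 4 weeks of daily gavage (80, 120 or 160 mg/kg in EPTG 3:6:1:5, or vehicle) in male CD-1 mice, heparinized blood was taken by cardiac puncture at euthanasia. Plasma ALT, AST, ALP, albumin, amylase, BUN, creatinine, glucose, cholesterol and total bilirubin were measured by a veterinary diagnostic laboratory.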

[6] = Plasma decursinol by HPLC at 3 h after the last dose in SCID-NSG mice; assay type: in vivo, mouse
Method in brief: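 Plasma was collected 3 h after the last daily gavage dose (4.5 mg/mouse in EPTG 3:6:1:20) from tumor-bearing male SCID-NSG mice. Plasma with chrysin internal standard was extracted twice with ethyl acetate, dried and reconstituted in methanol. HPLC used a C18 column at room temperature with a water/acetonitrile gradient (20–90% over 15 min, then 90% for 8 min) and diode-array detection at 330 nm.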

[7] = Subchronic; assay type: in vivo, mouse; conditions: for Body Weight / Organ height (Mean ± SD) Brain / Organ height (Mean ± SD) Heart / Organ height (Mean ± SD) Kidney / Organ height (Mean ± SD) Liver / Organ height (Mean ± SD) Lung / Organ height (Mean ± SD) Prostate / Organ height (Mean ± SD) Spleen / Organ height (Mean ± SD) Testes: male CD-1 mice, N=6
Method in brief: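 24 male CD-1 mice (acclimated 2 weeks) were stratified by weight into 4 groups (N=6). They were gavaged daily, 7 days/week, for 4 weeks with 80, 120 or 160 mg/kg in EPTG 3:6:1:5, or 200 μL vehicle. Body weight was measured weekly, with the dose adjusted to it. At euthanasia organs were weighed, and plasma taken 3 h after the last dose was assayed by HPLC; […].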

[8] = test system: human LNCaP/AR-Luc cells; assay: Lung metastasis of LNCaP/AR-Luc xenograft by ex vivo bioluminescence imaging; assay type: in vivo; conditions: SCID-NSG mice, decursinol 4.5 mg/mouse/day gavage; control 100% (10 out of 10)
[9] = Stability of dosing preparation in EPTG excipient formula; assay type: physicochemical
[10] = DOH-3: 3 mg per 25 g body weight (120 mg/kg) daily gavage
[11] = DOH-4: 4 mg per 25 g body weight (160 mg/kg) daily gavage
[12] = DOH-3: 3 mg per 25 g body weight (120 mg/kg) daily gavage, 4 weeks
[13] = DOH-4: 4 mg per 25 g body weight (160 mg/kg) daily gavage, 4 weeks

For `CC1(C)Oc2cc3oc(=O)ccc3cc2C[C@@H]1O` [decursinol], the AUC(0-t) [1] was 193 µg·h/mL, the “decreased LNCaP/AR-Luc xenograft tumor growth (top 10 tumors)” value [2] was 75% and the “necrosis extent in tumor sections” value [3] was “did not noticeably differ”. For the same compound, the “weight of liver, kidney, testes and prostate at study termination” value ([4]; SCID-NSG mice, vs vehicle- or D/DA-treated mice) was “not statistically different”, the Body Weight ([4]; tumor-bearing SCID-NSG mice, noticeable at 7-8 weeks of treatment) was “progressive body weight disadvantage” and the “plasma biochemistry (ALP, AST, ALT, Amy, ALB, BUN, Gluc, Chol, T. Bili)” value ([5]; CD-1 mice, among the 4 groups) was “not statistically different”. For the same compound, the “Plasma biochemistry (Mean ± SD) ALB” value [5, 10] was 2.7 ± 0.2 g/dL, the “Plasma biochemistry (Mean ± SD) ALP” value [5, 10] was 47.2 ± 14.6 U/L and the “Plasma biochemistry (Mean ± SD) ALT” value [5, 10] was 34.3 ± 21.7 U/L. For the same compound, the “Plasma biochemistry (Mean ± SD) AST” value [5, 10] was 82.5 ± 29.6 U/L, the “Plasma biochemistry (Mean ± SD) Amy” value [5, 10] was 780.2 ± 70.1 U/L and the “Plasma biochemistry (Mean ± SD) BUN” value [5, 10] was 12.3 ± 2.5 mg/dL. For the same compound, the “Plasma biochemistry (Mean ± SD) Chol” value [5, 10] was 182.0 ± 38.8 mg/dL, the “Plasma biochemistry (Mean ± SD) Gluc” value [5, 10] was 367.3 ± 69.0 mg/dL and the “Plasma biochemistry (Mean ± SD) T.Bili” value [5, 10] was 0.27 ± 0.05 mg/dL. For the same compound, the “Plasma biochemistry (Mean ± SD) ALB” value [5, 11] was 2.3 ± 0.3 g/dL, the “Plasma biochemistry (Mean ± SD) ALP” value [5, 11] was 45.5 ± 9.1 U/L and the “Plasma biochemistry (Mean ± SD) ALT” value [5, 11] was 21.0 ± 7.6 U/L. The “Plasma biochemistry (Mean ± SD) AST” value [5, 11] was 72.3 ± 29.9 U/L, the “Plasma biochemistry (Mean ± SD) Amy” value [5, 11] was 668.0 ± 117.1 U/L and the “Plasma biochemistry (Mean ± SD) BUN” value [5, 11] was 14.0 ± 2.2 mg/dL. The “Plasma biochemistry (Mean ± SD) Chol” value [5, 11] was 161.0 ± 20.5 mg/dL, the “Plasma biochemistry (Mean ± SD) Gluc” value [5, 11] was 408.3 ± 130.0 mg/dL and the “Plasma biochemistry (Mean ± SD) T.Bili” value [5, 11] was 0.32 ± 0.10 mg/dL. The “plasma decursinol level, decursinol dosing over equi-molar D/DA dosing” value ([6]; SCID-NSG mice, 3 hours after the last dose) was 1.7 folds, the concentration at 3 h ([6]; male, SCID-NSG, mouse, plasma, oral, 4.5 mg/mouse) was 4100 ng/mL and the “plasma decursinol level (3 h post last dose)” value ([7]; CD-1 mice, 80, 120, and 160 mg decursinol/kg daily gavage, 4 weeks, EPTG 3:6:1:5) was “increase in a dose-dependent manner”. For the same compound, the body weight change ([7]; CD-1 mice, daily gavage as high as 4 mg/25 g or 160 mg per kg, 4 weeks) was “did not cause body weight change”, the “weights of liver, kidney, prostate, spleen, lung, heart, testes and brain” value ([7]; CD-1 mice, subchronic dosing 4 weeks, 80-160 mg/kg) was “did not affect” and the “Body Weight” value [7, 12] was 35.97 ± 2.10 g. The “Organ height (Mean ± SD) Brain” value [7, 12] was 0.53 ± 0.03 g, the “Organ height (Mean ± SD) Heart” value [7, 12] was 0.19 ± 0.01 g and the “Organ height (Mean ± SD) Kidney” value [7, 12] was 0.59 ± 0.08 g. The “Organ height (Mean ± SD) Liver” value [7, 12] was 1.58 ± 0.14 g, the “Organ height (Mean ± SD) Lung” value [7, 12] was 0.20 ± 0.02 g and the “Organ height (Mean ± SD) Prostate” value [7, 12] was 0.10 ± 0.02 g. The “Organ height (Mean ± SD) Spleen” value [7, 12] was 0.09 ± 0.02 g, the “Organ height (Mean ± SD) Testes” value [7, 12] was 0.25 ± 0.03 g and the “Body Weight” value [7, 13] was 35.38 ± 1.71 g. For the same compound, the “Organ height (Mean ± SD) Brain” value [7, 13] was 0.53 ± 0.02 g, the “Organ height (Mean ± SD) Heart” value [7, 13] was 0.20 ± 0.01 g and the “Organ height (Mean ± SD) Kidney” value [7, 13] was 0.60 ± 0.08 g. The “Organ height (Mean ± SD) Liver” value [7, 13] was 1.54 ± 0.17 g, the “Organ height (Mean ± SD) Lung” value [7, 13] was 0.22 ± 0.01 g and the “Organ height (Mean ± SD) Prostate” value [7, 13] was 0.12 ± 0.02 g. For the same compound, the “Organ height (Mean ± SD) Spleen” value [7, 13] was 0.09 ± 0.02 g, the “Organ height (Mean ± SD) Testes” value [7, 13] was 0.24 ± 0.05 g and the lung metastasis rate [8] was 60%. The “time in uniformly dispersed state after dilution from stock concentrate” value ([9]; EPTG (3:6:1:20) formula) was at most 20 min and the “time remaining as clear solution” value ([9]; new EPTG (3:6:1:5)) was “more than 1 hour”.

From paper PMC6800172 (The American journal of Chinese medicine, 2017)
